Laboratory results from ChEMBL document CHEMBL1142686, “CoMFA, synthesis, and pharmacological evaluation of (E)-3-(2-carboxy-2-arylvinyl)-4,6-dichloro-1H-indole-2-carboxylic acids: 3-[2-(3-aminophenyl)-2-carboxyvinyl]-4,6-dichloro-1H-indole-2-carboxylic acid, a potent selective glycine-site NMDA receptor antagonist” (J Med Chem, 2005).
One block for each molecule: values may come before it.

Columns and labels:
[1] = biological target: Glutamate NMDA receptor; assay: Antagonist activity of compound against rat N-methyl-D-aspartate glutamate receptor using 11 nM [3H]glycine; assay type: functional
[2] = biological target: Glutamate NMDA receptor; assay: In vitro inhibitory concentration against binding of the [3H]glycine to strychnine-insensitive glycine binding sites of rat N-methyl-D-aspartate glutamate receptor; assay type: protein-complex assay
[3] = organism: Rattus norvegicus; assay: In vitro inhibitory concentration against glutamate stimulated accumulation of cyclic GMP in neonatal rat cerebral slices; assay type: functional
[4] = system: Mus musculus; assay: In vivo effective dose of compound to protect mice from quinolinic acid seizures upon intravenous administration; assay type: functional
[5] = system: Mus musculus; assay: In vivo effective dose to protect the mouse (DBA/2J) from audiogenic seizures upon intraperitoneal administration; assay type: functional; settings: ip
[6] = system: Mus musculus; assay: In vivo effective dose against harmaline induced cGMP elevation in mouse cerebellum upon intravenous administration; assay type: functional
[7] = system: Rattus norvegicus; assay: In vivo effective dose to protect rats against maximal electroshock induced seizures upon intravenous administration; assay type: functional
In short: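 Maximal electroshock seizures in adult male CDF rats, compound iv, vehicle water, saline or 50 mM Tris base at 1 mL/kg.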

[8] = biological target: Glutamate NMDA receptor; assay: Binding affinity against strychnine-insensitive glycine sites of rat N-methyl-D-aspartate glutamate receptor using [3H]glycine; assay type: protein-complex assay
In short: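 Strychnine-insensitive [3H]glycine binding to washed, Triton-treated rat cortical/hippocampal membranes. Triplicates with strychnine and 400 µg protein in 50 mM HEPES-KOH pH 7.4, 30 min at 4 °C. Ended by centrifugation; pellets counted by scintillation; nonspecific binding taken in 0.1 mM D-serine. IC50 = concentration halving specific binding, mean of two or more experiments, fitted by logistic nonlinear regression.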

Compound: O=C(Nc1ccccc1)/C(=C/c1c(C(=O)O)[nH]c2cc(Cl)cc(Cl)c12)c1ccccc1
- IC50 [1]: 15 nM

Compound: O=C(O)/C(=C/c1c(C(=O)O)[nH]c2cc(Cl)cc(Cl)c12)c1ccc(Cl)cc1Cl
- IC50 [1]: 116 nM

Compound: O=c1[nH]c2cc(Cl)ccc2c(O)c1-c1cccc(Oc2ccccc2)c1
- IC50 [2]: 13.2 nM
- IC50 [3]: 31 nM
- ED50 [4]: 5.2 mg/kg
- ED50 [5]: 1 mg/kg
- ED50 [6]: < 0.05 mg/kg
- ED50 [7]: 3.5 mg/kg

Compound: O=C(O)/C(=C/c1c(C(=O)O)[nH]c2cc(Cl)cc(Cl)c12)c1cccs1
- IC50 [1]: 9 nM

Compound: O=C(O)/C(=C/c1c(C(=O)O)[nH]c2cc(Cl)cc(Cl)c12)c1ccoc1
- IC50 [1]: 21 nM

Compound: O=C(O)/C(=C/c1c(C(=O)O)[nH]c2cc(Cl)cc(Cl)c12)c1ccsc1
- IC50 [2]: 9.6 nM
- IC50 [1]: 14 nM
- IC50 [3]: 87 nM
- ED50 [4]: 29.5 mg/kg
- ED50 [5]: 18.6 mg/kg
- ED50 [6]: 35 mg/kg
- ED50 [7]: 54.1 mg/kg

Compound: Nc1cccc(/C(=C/c2c(C(=O)O)[nH]c3cc(Cl)cc(Cl)c23)C(=O)O)c1
- Ki [8]: 553 nM

Compound: O=C(/C=C/c1c(C(=O)[O-])[nH]c2cc(Cl)cc(Cl)c12)Nc1ccccc1.[Na+] [GAVESTINEL SODIUM]
- IC50 [2]: 15.2 nM
- IC50 [3]: 262 nM
- ED50 [4]: > 64 mg/kg
- ED50 [5]: > 25 mg/kg
- ED50 [7]: > 32 mg/kg

Compound: O=C(O)/C(=C/c1c(C(=O)O)[nH]c2cc(Cl)cc(Cl)c12)c1ccc(Br)cc1
- IC50 [1]: 29 nM

Compound: CNC(=O)/C(=C/c1c(C(=O)O)[nH]c2cc(Cl)cc(Cl)c12)c1ccccc1
- IC50 [1]: 50 nM

Results, then the molecule that gave them:

- IC50 [1]: 167 nM
Compound: CS(=O)(=O)Nc1ccc(/C(=C\c2c(C(=O)O)[nH]c3cc(Cl)cc(Cl)c23)C(=O)O)cc1

- IC50 [1]: 22 nM
Compound: O=C(O)/C(=C/c1c(C(=O)O)[nH]c2cc(Cl)cc(Cl)c12)c1ccco1

- IC50 [1]: 68 nM
Compound: CN(C)C(=O)/C(=C/c1c(C(=O)O)[nH]c2cc(Cl)cc(Cl)c12)c1ccccc1

- IC50 [1]: 145 nM
Compound: O=C(O)/C(=C/c1c(C(=O)O)[nH]c2cc(Cl)cc(Cl)c12)c1cccc2ccccc12

- IC50 [1]: 31 nM
Compound: O=C(NCc1ccccc1)/C(=C/c1c(C(=O)O)[nH]c2cc(Cl)cc(Cl)c12)c1ccccc1

- IC50 [1]: 136 nM
Compound: COc1ccc(/C(=C\c2c(C(=O)O)[nH]c3cc(Cl)cc(Cl)c23)C(=O)O)cc1

- IC50 [1]: 117 nM
Compound: COc1cccc(/C(=C\c2c(C(=O)O)[nH]c3cc(Cl)cc(Cl)c23)C(=O)O)c1

- IC50 [1]: 38 nM
Compound: O=C(O)c1[nH]c2cc(Cl)cc(Cl)c2c1/C=C/C(=O)N1CCCCC1

- IC50 [1]: 15 nM
Compound: O=C(/C=C/c1c(C(=O)O)[nH]c2cc(Cl)cc(Cl)c12)Nc1ccccc1 [GAVESTINEL]
